# Assay results as given in ChEMBL document CHEMBL3407352, “Identification of anthranilamide derivatives as potential factor Xa inhibitors: drug design, synthesis and biological evaluation” (Eur J Med Chem, 2015).
# Biological target: Coagulation factor X (Homo sapiens, UniProt P00742)
# Experiment: Inhibition of human factor 10a using acromogenic substrate S-2222 preincubated for 30 mins before substrate addition measured after 20 mins by spectrophotometry
# Coagulation factor X, sequence (P00742 41-179 limits assumed): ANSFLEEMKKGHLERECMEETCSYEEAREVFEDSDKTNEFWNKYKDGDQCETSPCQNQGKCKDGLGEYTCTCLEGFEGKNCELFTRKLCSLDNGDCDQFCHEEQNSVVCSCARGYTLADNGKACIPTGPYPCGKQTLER
# Coagulation factor X, sequence (P00742 235-488 limits assumed): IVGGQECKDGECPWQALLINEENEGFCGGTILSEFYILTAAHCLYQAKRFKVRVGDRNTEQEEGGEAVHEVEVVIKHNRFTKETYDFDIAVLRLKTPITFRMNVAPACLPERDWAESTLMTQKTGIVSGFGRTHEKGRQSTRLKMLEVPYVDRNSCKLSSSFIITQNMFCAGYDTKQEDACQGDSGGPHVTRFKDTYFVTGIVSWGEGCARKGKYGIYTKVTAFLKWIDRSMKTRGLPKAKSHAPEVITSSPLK
SMILES,IC50 [µM],Ki [µM]
CN1CCC2N=C(C(=O)N[C@@H]3CCCC[C@@H]3CNC(=O)c3ccc(Cl)s3)SC2C1 (stereo partly drawn),0.027,
C[C@@H](C(=O)N1CCOCC1)N1CC[C@H](NS(=O)(=O)C2=Nc3ccc(Cl)cc3C2)C1=O,,0.09
COc1ccc(NC(=O)c2ccccc2)c(C(=O)Nc2ccc(N3CCCCC3=O)cc2)c1,0.521,
COc1ccc(NC(=O)c2ccc(Cl)cc2)c(C(=O)Nc2ccc(N3CCCCC3=O)cc2)c1,0.023,
COc1ccc(NC(=O)c2cccc(Cl)c2)c(C(=O)Nc2ccc(N3CCCCC3=O)cc2)c1,0.183,
COc1cccc(C(=O)Nc2ccc(OC)cc2C(=O)Nc2ccc(N3CCCCC3=O)cc2)c1,0.378,

# The next lines start with the values.
IC50 [µM],Ki [µM],SMILES
0.298,,COc1ccc(NC(=O)C(=O)Nc2ccc(Cl)cn2)c(C(=O)Nc2ccc(N3CCOCC3=O)cc2)c1
1.12,,COc1ccc(NC(=O)C(=O)Nc2ccccc2)c(C(=O)Nc2ccc(N3CCOCC3=O)cc2)c1
0.798,,COc1ccc(NC(=O)C(=O)Nc2ccccc2Cl)c(C(=O)Nc2ccc(N3CCOCC3=O)cc2)c1
0.621,,COc1ccc(NC(=O)C(=O)Nc2cccc(Cl)c2)c(C(=O)Nc2ccc(N3CCOCC3=O)cc2)c1
0.452,,COc1ccc(NC(=O)C(=O)Nc2ccc(Cl)cc2)c(C(=O)Nc2ccc(N3CCOCC3=O)cc2)c1
0.678,,COc1ccc(NC(=O)C(=O)Nc2ccc(F)cc2)c(C(=O)Nc2ccc(N3CCOCC3=O)cc2)c1
0.828,,COc1ccc(NC(=O)C(=O)Nc2ccccc2OC)c(C(=O)Nc2ccc(N3CCOCC3=O)cc2)c1
0.612,,COc1ccc(NC(=O)C(=O)Nc2ccc(OC)cc2C(=O)Nc2ccc(N3CCOCC3=O)cc2)cc1

# Biological target: Prothrombin (Homo sapiens, UniProt P00734)
# Experiment: Inhibition of human thrombin using acromogenic substrate S-2238 preincubated for 30 mins before substrate addition measured after 20 mins by spectrophotometry
# How it was run: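 Compounds prepared at 10 mM, serially diluted to twelve concentrations in 50 mM Tris-Cl, 100 mM NaCl, 0.1% BSA, pH 7.4; mixed with enzyme (final: human fXa 0.003 U/mL; human thrombin 0.125 U/mL), incubated 30 min at 37 °C. Reaction started with chromogenic substrate (fXa: S-2222; thrombin: S-2238), monitored continuously 20 min at 405 nm; IC50 from mean of duplicates.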
row,IC50 [µM],SMILES
1,48,COc1ccc(NC(=O)c2ccc(Cl)cc2)c(C(=O)Nc2ccc(N3CCCCC3=O)cc2)c1
2,18,COc1ccc(NC(=O)c2ccc(C(=N)N(C)C)cc2)c(C(=O)Nc2ccc(Cl)cn2)c1 [BETRIXABAN]

# System: not listed separately
# Experiment: Anticoagulant activity in plasma (unknown origin) assessed as concentration required to double the time for fibrin formation
# Assay type: functional
# How it was run: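 Clotting times in plasma on automatic coagulometer per manufacturer's instructions; increasing inhibitor concentrations or solvent added to plasma, incubated 3 min at 37 °C, clotting times compared with appropriate control plasma.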
row,SMILES,Activity [µM]
1,COc1ccc(NC(=O)c2ccc(Cl)cc2)c(C(=O)Nc2ccc(N3CCCCC3=O)cc2)c1,8.7
2,COc1ccc(NC(=O)c2ccc(C(=N)N(C)C)cc2)c(C(=O)Nc2ccc(Cl)cn2)c1 [BETRIXABAN],2.4
